Assay outcomes: PubChem BioAssay, several laboratories
The list is not random: actives were taken first. Their share in the collection is about 2%.
Hck Nef HTS – human Hck-Nef kinase inhibition; inhibition, % at 20 µM; P08631; AID 463187; Recombinant Hck-YEEI plus Nef, Z-Lyte FRET kinase assay; actives 0.68% (n = 220,000);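 active = Hck-Nef kinase inhibition above about 50%, limit read from the data; inactive = inhibition below that limit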;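 also: 0% = DMSO with Hck plus Nef and 100% = Hck alone without Nef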
14-3-3 Bad inh – disrupts binding of bovine 14-3-3 zeta to phospho-Bad peptide; P63103; TR-FRET 14-3-3zeta/Dy647-pBad peptide displacement, 1 h; inhibition, % at 21.7 µM; actives 0.71% (n = 220,000);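 active = inhibition above about 70%, limit read from the data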;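 also: 0% = full 14-3-3 plus peptide FRET controls and 100% = background without 14-3-3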
p47phox inh – blocks human p47phox regulatory protein of NADPH oxidases. P14598. p47phox/p22phox peptide binding, fluorescence polarization, 2 h. inhibition, % at 24.7 µM. actives 0.53% (n = 220,000). AID 1274;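 also: 0% = p47phox with labelled peptide and 100% = labelled peptide alone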
Diaph act CS – activates diaphorase or chemically reduces, flagging diaphorase assay artifacts; AID 1229; Diaphorase/resazurin coupled assay, resorufin fluorescence, 16 min; stronger effect = higher value; 1 = vehicle wells, 0 = NADH-free wells; activation factor at 20 µM; actives 0.005% (n = 190,000);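 active = diaphorase activity raised at least twofold by the compound at 20 µM; inactive = activation factor below 2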
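Assay system: Purified diaphorase enzyme from Clostridium kluyveri | Amount: Enzyme 0.07 U/mL final | Dosing: Compound 20 µM once, DMSO 1% | Timing: 16 min reaction at room temperature | Detection: Fluorescence, excitation 544 nm and emission 590 nm | Evaluation: Higher resorufin formation from activation or reduction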
eIF4E-4G inh – inhibitors of eIF4E and eIF4G interaction in translation initiation. P63073+Q04637. TR-FRET eIF4E-eIF4GI(517-606) binding, 2 h. inhibition, % at 21.7 µM. actives 0.37% (n = 220,000). AID 782;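 also: 0% = full FRET control wells and 100% = background wells lacking eIF4GI fragment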
Target sequence (P63073 whole entry, looked up, the tested form may be a part): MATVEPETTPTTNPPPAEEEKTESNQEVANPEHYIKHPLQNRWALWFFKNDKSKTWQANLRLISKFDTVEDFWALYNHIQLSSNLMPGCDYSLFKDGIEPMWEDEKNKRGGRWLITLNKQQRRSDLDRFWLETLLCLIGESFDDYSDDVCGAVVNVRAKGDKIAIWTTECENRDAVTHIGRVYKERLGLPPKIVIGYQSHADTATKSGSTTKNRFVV
Target sequence (Q04637 whole entry, looked up, the tested form may be a part): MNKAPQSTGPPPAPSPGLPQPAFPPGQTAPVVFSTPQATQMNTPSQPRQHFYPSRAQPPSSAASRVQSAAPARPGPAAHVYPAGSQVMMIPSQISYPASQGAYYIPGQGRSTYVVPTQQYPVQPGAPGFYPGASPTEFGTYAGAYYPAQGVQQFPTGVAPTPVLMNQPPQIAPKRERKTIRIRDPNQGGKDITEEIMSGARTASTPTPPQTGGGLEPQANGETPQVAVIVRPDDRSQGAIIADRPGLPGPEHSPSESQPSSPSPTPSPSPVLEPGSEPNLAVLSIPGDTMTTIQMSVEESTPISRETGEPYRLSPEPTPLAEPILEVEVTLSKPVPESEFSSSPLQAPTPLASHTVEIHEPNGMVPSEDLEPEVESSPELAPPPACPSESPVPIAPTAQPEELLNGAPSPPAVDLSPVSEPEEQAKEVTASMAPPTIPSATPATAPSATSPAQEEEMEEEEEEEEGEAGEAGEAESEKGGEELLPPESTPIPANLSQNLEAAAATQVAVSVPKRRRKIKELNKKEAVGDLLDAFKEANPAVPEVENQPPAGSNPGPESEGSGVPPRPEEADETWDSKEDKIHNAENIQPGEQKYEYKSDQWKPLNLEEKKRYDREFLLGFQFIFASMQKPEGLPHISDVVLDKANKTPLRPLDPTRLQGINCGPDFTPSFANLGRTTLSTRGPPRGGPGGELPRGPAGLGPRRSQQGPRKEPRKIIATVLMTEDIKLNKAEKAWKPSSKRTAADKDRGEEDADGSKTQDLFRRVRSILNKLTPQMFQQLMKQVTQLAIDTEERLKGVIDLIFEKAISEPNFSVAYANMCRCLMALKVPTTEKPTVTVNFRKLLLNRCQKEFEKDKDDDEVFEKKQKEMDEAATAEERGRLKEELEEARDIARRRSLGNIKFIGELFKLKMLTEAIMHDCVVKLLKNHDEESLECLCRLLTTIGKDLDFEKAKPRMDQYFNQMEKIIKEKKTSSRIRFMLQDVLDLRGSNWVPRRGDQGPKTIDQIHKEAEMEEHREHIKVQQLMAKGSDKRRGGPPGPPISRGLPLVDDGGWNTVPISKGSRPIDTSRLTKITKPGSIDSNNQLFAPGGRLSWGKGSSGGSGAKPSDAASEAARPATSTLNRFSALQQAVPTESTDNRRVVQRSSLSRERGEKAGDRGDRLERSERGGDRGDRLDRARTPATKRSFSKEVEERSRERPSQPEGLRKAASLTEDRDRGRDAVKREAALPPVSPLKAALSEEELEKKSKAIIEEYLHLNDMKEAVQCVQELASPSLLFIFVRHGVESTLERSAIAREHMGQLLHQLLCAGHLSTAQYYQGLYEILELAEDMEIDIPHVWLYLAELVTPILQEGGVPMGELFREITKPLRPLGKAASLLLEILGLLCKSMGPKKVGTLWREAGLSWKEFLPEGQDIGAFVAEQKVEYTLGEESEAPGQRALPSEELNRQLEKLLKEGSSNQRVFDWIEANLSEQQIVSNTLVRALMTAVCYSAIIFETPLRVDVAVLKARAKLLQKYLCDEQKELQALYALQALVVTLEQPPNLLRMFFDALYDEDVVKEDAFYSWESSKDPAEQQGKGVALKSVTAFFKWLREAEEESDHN
Active calls of the source: *; . = no result given; [ ] = remark or other dose.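 The calls were made as follows, unless noted: active = inhibition above about 30% (limit read from the data); inactive = the rest.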

SMILES | Hck Nef HTS | 14-3-3 Bad inh | p47phox inh | Diaph act CS | eIF4E-4G inh
COCCN(C(=O)Cc1cccs1)c1nnc(-c2ccncc2)s1 | 1 | 82* | -70 | 0.8 | -4
CCOC(=O)CCNC(C)C1COc2ccccc2O1 (configuration not stated) | -1 | 76* | -24 | 0.9 | -2
COc1ccccc1/C=C/C(=O)c1ccccc1 | -7 | 2 | -4 | . | 0
COc1ccc(Cl)cc1S(=O)(=O)n1nnc2ccccc21 | 0 | 46 | -6 | 1 | 12
O=C(COC(=O)Cc1cccc(C(F)(F)F)c1)NCC1CCCO1 (configuration not stated) | 1 | 12 | 65* | 0.8 | 5
COc1cc(/C=C/c2nc3ccc([N+](=O)[O-])cc3s2)ccc1OCC(=O)O | -86 | 4 | -26 | . | -6
Cc1cc(C)cc(Oc2ccc(N)cc2)c1 | 0 | -5 | -8 | 0.9 | -1
Cc1ccccc1NC(=O)CSc1nc2ccccc2c2nc(CCn3cncc3C)nn12 | -3 | -23 | 6 | 1 | -5
CCOC(=O)c1[nH]c(C)c(C(=O)OCC(=O)N2CCc3ccccc32)c1C | -21 | 6 | -16 | 1 | 2
CC1(C)Cc2c(sc(NC(=O)COc3cccc4ccccc34)c2C#N)C(C)(C)N1 | -189 | -71 | 51* | . | -60
Cc1cc(Cl)ccc1NC(=S)NCC(C)C | -1 | -2 | -13 | 0.8 | -8
Cc1nn(Cc2nnc(SCC(=O)Nc3ccc(Cl)cc3)n2C)c(C)c1[N+](=O)[O-] | 18 | 0 | 2 | . | 1
CC(C)/C=C1\CC/C(=C\c2ccc(N(C)C)cc2)C1=O | -10 | -4 | -116 | 0.9 | 3
CN(/N=C/c1ccncc1)C1=NS(=O)(=O)c2ccccc21 | 2 | 79* | -11 | 0.9 | 0
CC1CCN(CC(=O)Nc2ccc(S(=O)(=O)NC3CC3)cc2)CC1 | 17 | 70 | -2 | . | -2
CC(COc1ccccc1)N1CCC(CO)(Cc2ccccc2)CC1 (configuration not stated) | 4 | -9 | 1 | 0.9 | 0
Cn1c(-c2ccc(F)cc2)cnc1NCc1ccc(C#N)cc1 | 2 | 6 | -4 | 0.8 | 5
COc1cc(C(=O)Nc2cc(-c3nc4cc(C)ccc4o3)ccc2C)cc(OC)c1OC | 47 | 79* | -52 | 0.8 | -2
CC(C)(C)NC(=O)NC(=O)CN1CCN(c2cccc(Cl)c2)CC1 | 16 | -3 | -22 | . | 85*
C/C=C/c1ccc(OCCn2cncn2)c(OC)c1 | -1 | 84* | 3 | 0.8 | 16
COc1cc(N=c2ssnc2Cl)c(OC)cc1Cl | -1 | 52 | 15 | 0.6 | 73*[fluorescence artefact?]
COc1cccc(NC(=O)N2CCN(c3nnnn3-c3ccccc3)CC2)c1 | -2 | 8 | -5 | 0.8 | 3
Cc1ccccc1OCCn1cnc2c(N)ncnc21 | -21 | 47 | 41* | 1.1 | 5
COc1ccc(-c2cn[nH]c2-c2ccc(OCc3ccc([N+](=O)[O-])cc3)cc2O)cc1 | -1 | 0 | 35* | 0.9 | 6
O=C(O)C1CCCCC1C(=O)NCCc1ccncc1 (configuration not stated) | -6 | 72* | -12 | 0.9 | -1
SMILES | Hck Nef HTS | 14-3-3 Bad inh | p47phox inh | Diaph act CS | eIF4E-4G inh
COc1ccccc1OC1=NS(=O)(=O)c2ccccc21 | 7 | 85* | -4 | 1 | 22
CSc1nsc(/C=C/Nc2ccc(O)cc2C)c1C#N | 21 | -12 | -2 | 0.5 | 9
O=C(N=Nc1c(O)[nH]c2ccc([N+](=O)[O-])cc12)c1cc(-c2ccccc2Cl)nc2ccccc12 | 30 | 94*[fluorescence artefact?] | 29 | 0.9 | 34*
COc1ccc(N2CCN(C(C)C(=O)N3CCCC3)CC2)cc1 (configuration not stated) | 12 | 79* | -1 | 0.9 | 10
CSc1cccc(NC(=S)N(CCCN2CCC(C)CC2)Cc2cccs2)c1 | -2 | -11 | -14 | 0.8 | -4
O=C(/C=C/c1ccc([N+](=O)[O-])cc1)Nc1ncc([N+](=O)[O-])s1 | 10 | 18 | -4 | 0.9 | -6
CCN1C(=O)/C(=C/c2nc3ccccc3c(=O)n2-c2ccc(C)cc2)c2ccccc21 | 16 | 11 | -13 | 0.8 | -1
C=CCOc1ccn(C)c(=O)n1 | -1 | -2 | 2 | . | -10
CC(=O)N(C)C1=C(O)c2ccccc2C(=O)C1=O | 0 | 70* | 5 | 0.9 | -4
CCCc1cc2c(=O)c(-c3nc4ccccc4s3)c(COCC(=O)O)oc2cc1O | 41 | -14 | -30 | 0.8 | 5
O=C(CC1C(=O)NCCN1Cc1ccc(Cl)c(F)c1)NCC1CCOCC1 (configuration not stated) | 6 | 4 | 2 | . | 90*
Cc1oc(-c2ccc(Cl)cc2)nc1CN1CCC(C(=O)NCc2ccco2)CC1 | 1 | -16 | -8 | 1 | 64*
COc1ccc(-c2ccc(-c3nc4c(c(=O)[nH]c(=O)n4Cc4ccccc4)n3C)o2)c([N+](=O)[O-])c1 | 0 | 51 | 55* | 0.7 | 7
Cc1nn(-c2ccccc2C(=O)O)c(=O)c2ccccc12 | 1 | 82* | 3 | 1 | -3
O=C(O)CCNC(=O)CCCn1nnc2ccccc2c1=O | -2 | 2 | -7 | . | 4
C=CCNC(=S)N(CC)c1cccc2ccccc12 | 18 | -13 | 1 | 0.9 | -3
COc1cc(-c2nc3ccc4ccccc4c3c3c2CCC3)cc(OC)c1O | 11 | 0 | -3 | 0.7 | 4
Cc1nc(=O)c(-c2ccccc2)c(C)n1CCCO | -1 | 90* | -9 | 0.9 | -3
O=C(c1ccco1)N1CCN(C(c2ccccc2Cl)c2nnnn2Cc2ccco2)CC1 (configuration not stated) | 1 | 79* | 4 | 0.8 | 6
O=C(O)c1ccc2ncsc2c1 | 7 | 82* | -17 | . | 23
CC(CCc1ccccc1)NC(=O)CN1CCN(c2ccc(O)cc2)CC1 (configuration not stated) | 23 | 1 | -2 | 0.6 | 5
COc1ccc(NCC(=O)Nc2ccc(Br)cc2F)c(OC)c1 | 4 | -1 | -1 | . | 3
O=C1c2ccccc2-c2nnc(-c3ccc(F)cc3)cc21 | 1 | -10 | 46* | 0.9 | 3
CC(NC(=O)Cc1ccc([N+](=O)[O-])cc1)c1ccc2c(c1)OCO2 (configuration not stated) | 32 | 6 | -9 | . | -14
CN(C)c1ccc(/C=C/C=C2/SC(=S)N(c3ccccc3)C2=O)cc1 | 2 | -15 | 107* | 0.8 | -4
O=C(CNC(c1ccccc1)c1ccccc1)Nc1ccccc1-c1ccccc1 | -2 | -5 | -7 | 0.9 | 1
COc1ccc(C(=O)NC(=S)Nc2nc(C)cc(C)n2)cc1Br | 28 | -4 | -14 | . | -3
